Assay results reported in ChEMBL document CHEMBL1136075, “Synthesis of the novel liqustrazine derivatives and Their protective effect on injured vascular endothelial cell damaged by hydrogen peroxide” (2003).
The source made the active and inactive calls. The rule behind the calls is not given here.

How the values were obtained:
[1] = system: HUVEC; assay: Maximum stimulation of proliferation rate of human umbilical vascular endothelial cells (HUVECs) by the compound at a concentration of 0.1 mM; format: functional
How it was run: (§1)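 Cultured human umbilical vein endothelial cells (normal, uninjured) exposed to compound over 0.1–1.5 mmol L⁻¹; viability by MTT, absorbance at 570 nm. Proliferation rate P(%) = (A − A0)/A0, with A0 the vehicle-treated control wells. The maximum P over the concentrations tested is reported. Mean ± SEM, n=6 wells.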

[2] = system: HUVEC; assay: Maximum stimulation of proliferation rate of human umbilical vascular endothelial cells (HUVECs) by the compound at a concentration of 0.6 mM; format: functional; how it was run: as §1
[3] = system: HUVEC; assay: Maximum stimulation of proliferation rate of human umbilical vascular endothelial cells (HUVECs) by the compound at a concentration of 1.5 mM; format: functional; how it was run: as §1
[4] = system: HUVEC; assay: Maximum stimulation of proliferation rate of human umbilical vascular endothelial cells (HUVECs) by the compound at a concentration of 0.1-1.5 mM; NA is not active; format: functional, cell-based; how it was run: as §1

Compound	Pmax [1]	further results
Cc1nc(C)c(COC(=O)c2ccc(Cl)cc2)nc1C	82.55%	–
COc1cc(/C=C/C(=O)OCc2nc(C)c(C)nc2C)ccc1O	83.87%	–
Cc1nc(C)c(COC(=O)c2ccco2)nc1C	–	Pmax [2]: 69.39%
Cc1nc(C)c(COC(=O)CCc2ccccc2)nc1C	80.54%	–
Cc1nc(C)c(COC(=O)c2ccccc2Cl)nc1C	–	Pmax [2]: 32.1%
COc1ccccc1C(=O)OCc1nc(C)c(C)nc1C	71.95%	–
Cc1nc(C)c(CO)nc1C	–	Pmax [2]: 28.03%
Cc1nc(C)c(COC(=O)c2cccc(Cl)c2)nc1C	59.32%	–
COc1ccc(C(=O)OCc2nc(C)c(C)nc2C)cc1OC	52.95%	–
COc1ccc(/C=C/C(=O)OCc2nc(C)c(C)nc2C)c(OC)c1	70.16%	–
Cc1nc(C)c(COC(=O)c2ccccc2I)nc1C	–	Pmax [3]: 61.36%
COc1cc(C(=O)OCc2nc(C)c(C)nc2C)cc(OC)c1OC	45.8%	–
Cc1nc(C)c(COC(=O)C(C)(C)Oc2ccc(Cl)cc2)nc1C	87.85%	–
Cc1nc(C)c(COC(=O)c2ccccc2)nc1C	–	Pmax [2]: 37%
Cc1nc(C)c(COC(=O)/C=C/c2ccccc2)nc1C	–	Pmax [2]: 77.32%
CC(=O)Oc1ccccc1C(=O)OCc1nc(C)c(C)nc1C	70.88%	–
Cc1nc(C)c(COC(=O)c2cccnc2)nc1C	88.57%	–
Cc1nc(C)c(COC(=O)c2ccc(Br)cc2)nc1C	–	Pmax [4]: inactive
Cc1nc(C)c(COC(=O)Cc2ccccc2)nc1C	76.11%	–
COc1ccc(C(=O)OCc2nc(C)c(C)nc2C)cc1	66.04%	–
COc1ccc(/C=C/C(=O)OCc2nc(C)c(C)nc2C)cc1	75.45%	–
Cc1nc(C)c(COC(=O)c2ccc(Br)cc2Br)nc1C	–	Pmax [4]: inactive
Cc1nc(C)c(C)nc1C [LIGUSTRAZINE]	–	Pmax [2]: 20.66%
